One series has as its system HCT-116. Description: Cytotoxicity against human HCT116 cells. The format is functional, cell-based.
Another series deals with HeLa. Description: Cytotoxicity against human HeLa cells. The format is functional, cell-based.
Another series relates to AGS. Put plainly: Cytotoxicity against human AGS cells. The format is functional, cell-based.
A further series concerns the target Albumin (Bos taurus, UniProt P02769). Put plainly: Binding affinity to bovine serum albumin at 25 uM by fluorescence spectra analysis. As to conditions: cattle, isolated protein. The series is classed as ADME.
The test system of series [1] is DNA. Description: Displacement of ethidium bromide from calf thymus DNA by spectrometric analysis. The format is nucleic-acid assay. Conditions: Bos taurus. In a few lines:
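Competitive EtBr displacement from CT-DNA monitored by emission spectroscopy. Kq taken as slope of I0/I versus [Q]. Kapp obtained from KEB[EB] = Kapp[compound], using compound concentration giving 50% loss of EB fluorescence, KEB = 1.0 × 10^7 M−1, [EB] = 5 μM.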

Series [2] in a line: Antioxidant activity assessed as superoxide radical scavenging activity by NBT reduction assay. The series is classed as functional.
A short description of series [3]: Antioxidant activity assessed as hydroxyl radical scavenging activity after 15 mins by spectrophotometric analysis. The format is functional.
In series [4] the test system is Radical scavenging activity. Put plainly: Antioxidant activity assessed as DPPH radical scavenging activity. The series is classed as functional. A general note: DPPH is a stable violet radical that fades when it is reduced.
Series [5] in a line: Antioxidant activity assessed as EDTA equivalent of chelating effect after 10 mins by spectrophotometric analysis. The format is functional. In short, it runs like this: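 Ferrous-ion chelation: compounds or EDTA standard added to 2 mmol/L FeCl2 solution, then 5 mmol/L ferrozine added to start reaction. Mixture shaken vigorously and left 10 min at room temperature. Absorbance read at 562 nm. Activity expressed as mg EDTA equivalent/g.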

The nature of series [6]: Antioxidant activity assessed as trolox equivalents of ABTS radical scavenging activity after 30 mins by TEAC assay. The format is functional. In a few lines:
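ABTS (7 mM in water) was oxidized with 2.45 mM potassium persulfate (final) for 12–16 h in the dark at room temperature. The radical was diluted in ethanol to A734 0.700 ± 0.02 at 30 °C, then added to sample or Trolox standards (final 0–15 μM). A734 was read at 30 °C, 30 min after mixing. Results are given as μmol Trolox equivalent/g.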

The subject of series [7] is DNA. Description: Binding affinity to calf thymus DNA by absorption titration. As to conditions: Bos taurus.

SMILES strings stand for the structures. Active and inactive are the calls of the source. No cut-off for these calls is given here.

For orientation: IC50 means the concentration needed to halve the response being measured.

Sequence of Albumin (P02769 whole entry): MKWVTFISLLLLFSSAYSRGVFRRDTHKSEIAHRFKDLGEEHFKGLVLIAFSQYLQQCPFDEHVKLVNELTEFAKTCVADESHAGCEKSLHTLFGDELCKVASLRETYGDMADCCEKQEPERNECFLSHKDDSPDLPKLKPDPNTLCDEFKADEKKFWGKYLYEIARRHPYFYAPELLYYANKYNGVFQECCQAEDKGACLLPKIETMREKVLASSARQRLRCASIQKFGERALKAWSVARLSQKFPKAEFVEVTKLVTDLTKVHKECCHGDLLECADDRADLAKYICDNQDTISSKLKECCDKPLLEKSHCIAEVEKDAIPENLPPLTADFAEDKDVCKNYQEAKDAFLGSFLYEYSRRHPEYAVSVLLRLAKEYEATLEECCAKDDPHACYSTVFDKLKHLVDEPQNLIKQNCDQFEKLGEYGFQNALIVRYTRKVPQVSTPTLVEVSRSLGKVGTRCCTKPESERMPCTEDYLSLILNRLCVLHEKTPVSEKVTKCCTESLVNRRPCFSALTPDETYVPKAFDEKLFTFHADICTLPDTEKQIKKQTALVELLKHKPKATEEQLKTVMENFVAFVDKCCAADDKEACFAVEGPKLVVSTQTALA

On to `CC(C)(C)c1cc(CCC(=O)O)cc(C(C)(C)C)c1F`, for which the outcome with HCT-116, in the series with HeLa and with AGS was inactive. Moreover, the figures for the Activity entry (on Albumin; in [5]; in [6]) were “Active”, 4.5 mg/g and 6740 µmol/g, respectively. In the series with DNA [1], this compound gave a Kapp of 1.6 ×10⁵ /M. For the same compound, in the series on DNA [1], the Kq came out at 1.71 ×10⁴ /M. Further, the concentration for half-maximal inhibition (IC50) in [2] worked out at 8.4 µM; in [3], 25.8 µM; in [4], 8.4 µM. In addition, the Kb in the series with DNA [7] turned out to be 3.13 ×10⁴ /M.

In the case of `CC(C)C[C@H](NC(=O)[C@@H](O)C[C@H](N)CN)C(N)=O`, the outcome in the series on HCT-116, with HeLa and in the series with AGS was inactive. Further, the values for the Activity result (at Albumin; in series [5]; in series [6]) were “Active”, 11.9 mg/g and 4090 µmol/g, respectively. In the series on DNA [1], this compound registered a Kapp of 0.13 ×10⁵ /M. The Kq in the series with DNA [1] was 0.26 ×10⁴ /M. Further, the results for the IC50 in series [2], in series [3] and in series [4] were 34.6 µM, 35.5 µM and 34.7 µM, respectively. Also, in the series with DNA [7], the Kb is 2.36 ×10⁴ /M.

`Cc1cc(C(C)(C)C)c(O)c(C(C)(C)C)c1` [BUTYLATED HYDROXYTOLUENE]: the IC50 in series [2] came to 8.6 µM; in [3] it was 11.5 µM; in series [4], 4.5 µM. The Activity in [5] came to 15.4 mg/g; in [6], 6050 µmol/g.

For the compound `C=CCC(CC=C)(CC=C)c1ccc(CCCCCCCCC)cc1O`, the result in the series on HCT-116, in the series on HeLa and in the series on AGS was inactive. Further, the values for the Activity entry (on Albumin; in series [5]; in [6]) were “Active”, 8.4 mg/g and 4020 µmol/g, respectively. In the series with DNA [1], this compound gave a Kapp of 0.34 ×10⁵ /M. The Kq with DNA [1] was determined as 0.68 ×10⁴ /M. Besides, the IC50 in [2] came out at 32.8 µM; in [3] it was 31.1 µM; in series [4] it was 14.9 µM. In addition, the Kb in the series with DNA [7] is 2.23 ×10⁴ /M.

In the case of `C[C@@H]1O[C@@H](OC[C@H]2O[C@@H](Oc3c(-c4ccc(O)c(O)c4)oc4cc(O)cc(O)c4c3=O)[C@H](O)[C@@H](O)[C@@H]2O)[C@H](O)[C@H](O)[C@H]1O` [RUTIN], the results for the IC50 in [2], in [3] and in series [4] were 4.7 µM, 19.4 µM and 4.7 µM, respectively. Moreover, the figures for the Activity in series [5] and in [6] were 18.5 mg/g and 10100 µmol/g, respectively.
